Measurements gathered from unrelated publications.
Lines come from different studies, so protocols differ.
SLC22A1: Solute carrier family 22 member 1 (SLC22A1, Homo sapiens, UniProt O15245)

Structure (SMILES) | target or system | assay | test system | conditions | measurement | value
COc1ccc(-c2cc(=O)c3c(OC)cc(OC)c(-c4c(OC)cc(OC)c5c(=O)cc(-c6ccc(OC)cc6)oc45)c3o2)cc1 | HS27 | cell growth or viability, MTT |  | 24 h | CC50 | > 200 µM
COc1ccc(CN2C[C@H]3CC[C@@H]4[C@](C)(CO)[C@H](O)CC[C@@]4(C)[C@@H]3C[C@@H]2C2=CCOC2=O)cc1 | MRC5 | cell growth or viability, ATP luminescence |  | 25 µM, 72 h | cell death | -1.8%
CCCCOC(=O)N1CCN(C(=O)[C@H](CP(=O)(O)O)NC(=O)c2cc(N3CC[C@H](OC)C3)nc(-c3ccccc3)n2)CC1 |  |  | human, plasma | subcutaneous, 16 mg, 24 h, single dose | concentration | 2.1 ng/mL
COc1cc(OC)c2c(=O)cc(-c3cccc(Br)c3)oc2c1 | HS27 | cell growth or viability, MTT |  | 24 h | CC50 | 128 µM
C=C[C@H]1C[N@@]2CC[C@H]1C[C@@H]2[C@@H](O)c1ccnc2ccc(OC)cc12 | SLC22A1 | transporter uptake, inhibitor | MDCK-II | 100 µM, 5 min | inhibition | 77%
CC(C)CN1C[C@H]2CC[C@@H]3[C@]4(C)COC(C)(C)O[C@@H]4CC[C@@]3(C)[C@@H]2C[C@@H]1C1=CCOC1=O | MRC5 | cell growth or viability, ATP luminescence |  | 25 µM, 72 h | cell death | -4.1%
C=CCn1c(=O)c2cnc(Nc3ccc(N4CCN(C)CC4)cc3)nc2n1-c1cccc(C(C)(C)O)n1 |  |  | human, plasma | oral, 200 mg, 8 h, single dose | concentration | 300 nM
Oc1c(-n2ccnn2)cnn1-c1cc(N2CCOCC2)ncn1 |  |  | female monkey, plasma | oral, 1 mg/kg | bioavailability | 61%
COc1ccc(-c2cc(=O)c3c(OC)cc(OC)cc3o2)cc1 | HS27 | cell growth or viability, MTT |  | 24 h | CC50 | > 200 µM
C[C@@]12COCO[C@@H]1CC[C@]1(C)[C@@H]2CC[C@@H]2CN(Cc3ccc(F)cc3)[C@@H](C3=CCOC3=O)C[C@H]21 | MRC5 | cell growth or viability, ATP luminescence |  | 25 µM, 72 h | cell death | -4.3%
O=C(O)CSc1nnc(Br)n1-c1ccc(C2CC2)c2ccccc12 | SLC22A1 | transporter uptake, inhibitor | MDCK-II | 3 µM, 5 min | inhibition | 36%
COc1cc(C)c(-c2c(C)cc(OC)c3c(=O)cc(-c4ccccc4Br)oc23)c2oc(-c3ccccc3Br)cc(=O)c12 | HS27 | cell growth or viability, MTT |  | 24 h | CC50 | > 200 µM
